In ChEMBL document CHEMBL1151198, “A new antimalarial quassinoid from Simaba orinocensis” (J Nat Prod, 2004):
pIC50: −log10 of the molar value. Converted amounts (≈) assume the structure as drawn. The source made the active and inactive calls. The rule behind the calls is not given here.

Tests used:
[1] = system: Vero; assay: Cytotoxicity against african green monkey kidney Vero cells; format: cell-based; settings: Chlorocebus sabaeus
[2] = system: Plasmodium falciparum; assay: Antimalarial activity against chloroquine-resistant Plasmodium falciparum W2 by LDH assay; format: functional, organism-based
[3] = system: Leishmania donovani; assay: Antileishmanial activity against Leishmania donovani promastigotes after 48 hrs by alamar blue assay; format: functional, organism-based
[4] = Inhibition of protein biosynthesis in mouse Krebs cells assessed as renilla luciferase activity at 2 uM after 1 hr by translation assay relative to control; format: functional
Method in brief: (§1)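 In vitro Krebs cell translation system read by firefly and renilla luciferase. Compounds at 10 or 2 µM; anisomycin 10 µM as reference and 0.5% DMSO as vehicle control. Values are average luciferase activity relative to control.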

[5] = Inhibition of protein biosynthesis in mouse Krebs cells assessed as firefly luciferase activity at 10 uM after 1 hr by translation assay relative to control; format: functional; method in brief: as §1
[6] = Inhibition of protein biosynthesis in mouse Krebs cells assessed as firefly luciferase activity at 2 uM after 1 hr by translation assay relative to control; format: functional; method in brief: as §1
[7] = system: HeLa; assay: Inhibition of translation in human HeLa cells at 10 uM by 35S-methionine metabolic labeling study; format: functional, cell-based
[8] = system: HeLa; assay: Inhibition of protein synthesis in human HeLa cells at 2 uM by [35S]methionine metabolic labeling study; format: functional
[9] = system: HeLa; assay: Inhibition of translation in human HeLa cells at 2 uM by 35S-methionine metabolic labeling study; format: functional, cell-based
[10] = system: Plasmodium falciparum; assay: Antimalarial activity against chloroquine-sensitive Plasmodium falciparum D6 by LDH assay; format: functional, organism-based
[11] = Inhibition of protein biosynthesis in mouse Krebs cells assessed as renilla luciferase activity at 10 uM after 1 hr by translation assay relative to control; format: functional; method in brief: as §1
[12] = system: HeLa; assay: Inhibition of protein synthesis in human HeLa cells assessed as translation at 2 uM by [35S]methionine metabolic labeling study; format: functional; parameters: scale not given: the % may be the effect or the level left
[13] = biological target: Intercellular adhesion molecule (ICAM-1), Integrin alpha-L/beta-2 (Homo sapiens, UniProt P05107+P05362+P20701); assay: Inhibition of LFA1/ICAM1-mediated adhesion of HL60 cells to CHO-ICAM1 cells; format: cell-based, HL-60
Chain of Intercellular adhesion molecule (ICAM-1), Integrin alpha-L/beta-2 (P20701 whole entry): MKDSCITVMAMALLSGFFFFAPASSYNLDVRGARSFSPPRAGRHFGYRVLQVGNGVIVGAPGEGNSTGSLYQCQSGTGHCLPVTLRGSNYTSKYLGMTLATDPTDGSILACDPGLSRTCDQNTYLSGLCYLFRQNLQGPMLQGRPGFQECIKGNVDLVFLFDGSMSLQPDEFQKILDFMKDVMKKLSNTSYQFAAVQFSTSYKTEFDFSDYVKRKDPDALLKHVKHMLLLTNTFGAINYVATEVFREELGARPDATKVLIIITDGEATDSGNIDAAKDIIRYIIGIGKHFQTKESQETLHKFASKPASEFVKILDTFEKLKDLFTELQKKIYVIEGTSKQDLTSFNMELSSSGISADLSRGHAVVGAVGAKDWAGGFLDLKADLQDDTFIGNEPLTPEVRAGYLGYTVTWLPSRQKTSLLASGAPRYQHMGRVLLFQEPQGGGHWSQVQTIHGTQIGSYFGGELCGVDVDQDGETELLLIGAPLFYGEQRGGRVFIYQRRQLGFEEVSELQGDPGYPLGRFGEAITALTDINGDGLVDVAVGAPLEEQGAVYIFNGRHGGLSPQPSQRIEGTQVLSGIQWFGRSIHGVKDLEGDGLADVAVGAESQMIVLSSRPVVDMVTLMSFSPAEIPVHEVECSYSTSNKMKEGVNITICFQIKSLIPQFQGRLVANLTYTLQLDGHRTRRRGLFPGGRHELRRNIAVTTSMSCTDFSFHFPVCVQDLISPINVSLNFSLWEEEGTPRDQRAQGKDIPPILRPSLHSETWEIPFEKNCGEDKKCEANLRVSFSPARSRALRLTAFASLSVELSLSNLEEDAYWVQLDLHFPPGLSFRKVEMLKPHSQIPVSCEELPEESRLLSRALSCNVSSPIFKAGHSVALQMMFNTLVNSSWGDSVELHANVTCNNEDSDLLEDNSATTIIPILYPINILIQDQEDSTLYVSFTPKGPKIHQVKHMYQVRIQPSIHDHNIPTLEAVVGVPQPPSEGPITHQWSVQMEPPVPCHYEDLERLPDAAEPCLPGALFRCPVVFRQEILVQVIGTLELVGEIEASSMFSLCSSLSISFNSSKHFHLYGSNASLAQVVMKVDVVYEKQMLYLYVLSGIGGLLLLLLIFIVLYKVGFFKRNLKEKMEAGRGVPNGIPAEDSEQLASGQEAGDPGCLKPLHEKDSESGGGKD
Chain of Intercellular adhesion molecule (ICAM-1), Integrin alpha-L/beta-2 (P05362 whole entry): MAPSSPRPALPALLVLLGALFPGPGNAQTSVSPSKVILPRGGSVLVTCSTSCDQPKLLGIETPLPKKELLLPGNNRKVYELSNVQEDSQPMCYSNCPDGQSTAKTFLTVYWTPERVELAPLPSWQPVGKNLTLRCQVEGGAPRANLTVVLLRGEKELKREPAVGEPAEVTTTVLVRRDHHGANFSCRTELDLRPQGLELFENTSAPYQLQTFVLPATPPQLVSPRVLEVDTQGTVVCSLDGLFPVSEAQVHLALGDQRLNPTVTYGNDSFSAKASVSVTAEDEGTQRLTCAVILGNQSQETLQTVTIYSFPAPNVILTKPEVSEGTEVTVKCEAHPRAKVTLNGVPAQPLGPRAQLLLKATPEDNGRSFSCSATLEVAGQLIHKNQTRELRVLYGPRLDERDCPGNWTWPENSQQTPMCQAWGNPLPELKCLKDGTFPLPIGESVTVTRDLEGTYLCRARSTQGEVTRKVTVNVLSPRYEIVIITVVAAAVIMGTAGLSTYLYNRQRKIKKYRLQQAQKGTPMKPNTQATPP
Chain of Intercellular adhesion molecule (ICAM-1), Integrin alpha-L/beta-2 (P05107 whole entry): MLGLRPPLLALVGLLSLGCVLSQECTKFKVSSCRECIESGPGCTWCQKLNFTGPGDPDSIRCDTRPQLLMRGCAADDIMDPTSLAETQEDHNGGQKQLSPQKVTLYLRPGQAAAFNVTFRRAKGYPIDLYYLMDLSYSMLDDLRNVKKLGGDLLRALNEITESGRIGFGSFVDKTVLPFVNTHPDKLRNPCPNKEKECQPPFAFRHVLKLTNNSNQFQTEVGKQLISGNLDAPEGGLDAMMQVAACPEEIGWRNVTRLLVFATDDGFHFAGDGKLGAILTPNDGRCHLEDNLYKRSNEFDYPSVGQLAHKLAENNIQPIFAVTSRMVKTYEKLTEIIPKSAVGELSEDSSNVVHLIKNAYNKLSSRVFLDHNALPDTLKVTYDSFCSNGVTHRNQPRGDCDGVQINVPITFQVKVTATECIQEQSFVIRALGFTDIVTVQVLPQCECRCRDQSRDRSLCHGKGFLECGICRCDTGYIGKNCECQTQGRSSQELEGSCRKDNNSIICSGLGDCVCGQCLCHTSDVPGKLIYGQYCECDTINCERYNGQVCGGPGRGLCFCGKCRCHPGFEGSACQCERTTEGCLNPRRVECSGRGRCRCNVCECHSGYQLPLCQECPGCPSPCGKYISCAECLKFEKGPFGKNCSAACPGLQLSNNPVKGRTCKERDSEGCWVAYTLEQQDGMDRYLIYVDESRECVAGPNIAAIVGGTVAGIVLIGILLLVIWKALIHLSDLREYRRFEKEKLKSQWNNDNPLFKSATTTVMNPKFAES
Method in brief: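 Secondary LFA-1/ICAM-1-mediated adhesion assay using HL-60 cells and CHO-ICAM-1 cells, with cytochalasin B as standard. IC50 in µg/mL, mean ± SEM of three determinations.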

[14] = Selectivity index, ratio of IC50 for african green monkey (Cercopithecus aethiops) Vero cells to IC50 for chloroquine-sensitive Plasmodium falciparum D6; format: toxicity, cell-based; settings: read-out: Ratio IC50
[15] = Selectivity index, ratio of IC50 for african green monkey (Cercopithecus aethiops) Vero cells to IC50 for chloroquine-resistant Plasmodium falciparum W2; format: toxicity, cell-based; settings: read-out: Ratio IC50
[16] = system: SK-MEL; assay: Cytotoxicity against human SK-MEL cells after 48 hrs by neutral red staining; format: functional, cell-based
Method in brief: (§2)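 Human tumour lines: SK-MEL (malignant melanoma), KB (epidermal carcinoma), BT-549 (ductal carcinoma) and SK-OV-3 (ovary carcinoma). Compounds tested up to a maximum of 10 µg/mL, with doxorubicin as reference. IC50 given in µg/mL as mean ± SEM of three determinations.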

[17] = biological target: Intercellular adhesion molecule (ICAM-1), Integrin alpha-L/beta-2 (Homo sapiens) (UniProt P20701+P05362+P05107); assay: Inhibition of LFA1/ICAM1-mediated HL60 cell aggregation; format: cell-based; settings: HL-60
Method in brief: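 Primary screen for LFA-1/ICAM-1-mediated cell aggregation run together with an XTT cell-proliferation read-out. Aggregation potency is reported as a minimum inhibitory concentration in µg/mL.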

[18] = Specific index, ratio of IC50 for human HL60 cells to MIC for LFA1/ICAM1; format: functional, HL-60
Method in brief: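 Index calculated as XTT-assay IC50 (µg/mL) divided by the MIC from the LFA-1/ICAM-1-mediated aggregation primary screen (µg/mL). XTT IC50 values are given as mean ± SEM of three determinations.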

[19] = Specific index, ratio of IC50 for mouse RAW264.7 to IC50 for iNOS production in mouse RAW264.7
Method in brief: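 Index calculated as the MTT IC50 in RAW 264.7 cells divided by the iNOS IC50 in the same cells.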

[20] = system: BT-549; assay: Cytotoxicity against human BT549 cells after 48 hrs by neutral red staining; format: functional, cell-based; settings: BT-549, 48 h; method in brief: as §2
[21] = system: KB; assay: Cytotoxicity against human KB cells after 48 hrs by neutral red staining; format: functional, cell-based; method in brief: as §2
[22] = system: RAW264.7; assay: Inhibition of iNOS production in LPS-activated mouse RAW264.7 cells after 20 hrs; format: functional, cell-based; settings: RAW264.7, 20 h
Method in brief: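 iNOS assay in RAW 264.7 cells, with L-NMMA, APDC and dexamethasone as reference inhibitors. IC50 in µg/mL, mean ± SEM of three determinations.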

[23] = system: RAW264.7; assay: Cytotoxicity against mouse RAW264.7 cells after 2 days by MTT assay; format: cell-based; settings: RAW264.7, 48 h
Method in brief: (§3)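 MTT viability assay, run on CHO-ICAM-1 cells and, separately, on RAW 264.7 cells. IC50 in µg/mL, mean ± SEM of three determinations.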

[24] = system: SK-OV-3; assay: Cytotoxicity against human SKOV3 cells after 48 hrs by neutral red staining; format: functional, cell-based; settings: SK-OV-3, 48 h; method in brief: as §2
[25] = system: CHO; assay: Cytotoxicity against CHO cells transfected with ICAM1 by MTT assay; format: cell-based; settings: Cricetulus griseus; method in brief: as §3
[26] = system: HL-60; assay: Cytotoxicity against human HL60 cells by XTT assay; format: cell-based
Method in brief: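 XTT proliferation read-out combined with the primary assay for inhibitors of LFA-1/ICAM-1-mediated cell aggregation. IC50 in µg/mL, mean ± SEM of three determinations.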

[27] = system: HeLa; assay: Inhibition of translation in human HeLa cells at 0.4 uM by 35S-methionine metabolic labeling study; format: functional, cell-based
[28] = Inhibition of protein biosynthesis in mouse Krebs cells assessed as renilla luciferase activity at 0.4 uM after 1 hr by translation assay relative to control; format: functional
Method in brief: (§4)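 In vitro Krebs cell-extract translation system with firefly and Renilla luciferase read-outs, reported as average relative luciferase values. Compounds were tested at fixed concentrations (0.4–10 µM). DMSO (0.5%) served as vehicle control.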

[29] = Inhibition of protein biosynthesis in mouse Krebs cells assessed as firefly luciferase activity at 0.4 uM after 1 hr by translation assay relative to control; format: functional; method in brief: as §4

SMILES | IC50 [1] [µg/mL] | IC50 [2] [µg/mL] | IC50 [3] [µg/mL] | IC90 [3] [µg/mL] | Activity [4] | Activity [5] | Activity [6] | Activity [7] | inhibition at 2 µM [8] [%] | Activity [9] | IC50 [10] [µg/mL] | Activity [11] | Activity [12] [%] | pIC50 [13] | selectivity ratio [14] | selectivity ratio [15] | IC50 [16] [µg/mL] | MIC [17] [µg/mL] | IC50 [22] [µg/mL] | IC50 [23] [µg/mL] | also measured
CCN(CC)CCCC(C)Nc1ccnc2cc(Cl)ccc12 (stereo unspecified) [CHLOROQUINE] | > 10 |  |  |  |  |  |  |  |  |  |  |  |  |  |  |  |  |  |  |  | 
CC[C@@H](C)C(=O)O[C@H]1C(=O)O[C@@H]2C[C@H]3C(C)=C[C@H](OC(C)=O)[C@@H](OC(C)=O)[C@]3(C)[C@H]3[C@@H](O)[C@@H](OC(C)=O)[C@]4(C)OC[C@]32[C@@H]14 | 10 (≈ 16.5 µM) | > 4.76 | > 50 | > 50 | 1.14 | 1.02 | 0.87 | inactive | 0 | inactive | > 4.76 | 1.03 | 100 |  |  |  |  |  |  |  | 
CC[C@@H](C)C(=O)O[C@H]1C(=O)O[C@@H]2C[C@H]3C(C)=C[C@H](O)[C@@H](O)[C@]3(C)[C@H]3[C@@H](O)[C@@H](O)[C@]4(C)OC[C@]32[C@@H]14 | 10 (≈ 20.8 µM) | 0.00853 (≈ 0.0178 µM) | 25 (≈ 52 µM) | > 50 | 0.57 | 0.05 | 0.35 | Active | 96.5 |  | 0.00327 (≈ 0.0068 µM) | 0.09 | 3.5 | < 4.28 | 3060 | 1180 | 1.9 (≈ 3.95 µM) | 0.26 (≈ 0.541 µM) | 6.5 (≈ 13.5 µM) | 4.2 (≈ 8.74 µM) | Ratio [18]: 2.7; Ratio [19]: 0.6; IC50 [20]: 1.7 µg/mL (≈ 3.54 µM); IC50 [21]: 1.9 µg/mL (≈ 3.95 µM); IC50 [24]: 0.8 µg/mL (≈ 1.66 µM); IC50 [25]: 2.5 µg/mL (≈ 5.2 µM); IC50 [26]: 0.7 µg/mL (≈ 1.46 µM)
CC[C@@H](C)C(=O)O[C@H]1C(=O)O[C@@H]2C[C@H]3C(C)=CC(=O)[C@@H](O)[C@]3(C)[C@H]3[C@@H](OC(C)=O)[C@H](OC(C)=O)[C@]4(C)OC[C@]32[C@@H]14 | > 23.8 | 1.7 (≈ 3.02 µM) | > 50 | > 50 | 0.87 | 0.42 | 1.34 | inactive | 0 | inactive | 3.2 (≈ 5.69 µM) | 0.52 | 100 | < 4.35 | > 7.4 | > 14 | > 10 | 20.8 (≈ 37 µM) | 23 (≈ 40.9 µM) | 24 (≈ 42.7 µM) | Ratio [18]: 1.9; Ratio [19]: 1; IC50 [20]: > 10 µg/mL; IC50 [21]: > 10 µg/mL; IC50 [24]: > 10 µg/mL; IC50 [25]: 39 µg/mL (≈ 69.3 µM); IC50 [26]: 40 µg/mL (≈ 71.1 µM)
C[C@@H]1C[C@H]2[C@@H]3CCC4=CC(=O)C=C[C@]4(C)[C@@]3(F)[C@@H](O)C[C@]2(C)[C@@]1(O)C(=O)CO [DEXAMETHASONE] |  |  |  |  |  |  |  |  |  |  |  |  |  |  |  |  |  |  | 36 (≈ 91.7 µM) | > 25 | Ratio [19]: 0.69
CC[C@@H](C)C(=O)O[C@H]1C(=O)O[C@@H]2C[C@H]3C(C)=CC(=O)[C@@H](O)[C@]3(C)[C@H]3[C@@H](O)[C@H](O)[C@]4(C)OC[C@]32[C@@H]14 [SIMALIKALACTONE D] | 2.3 (≈ 4.81 µM) | 0.00367 (≈ 0.00767 µM) | 0.035 (≈ 0.0731 µM) | 0.2 (≈ 0.418 µM) | 0.09 |  | 0.05 |  | 98.5 | Active | 0.003 (≈ 0.00627 µM) |  | 1.5 | < 4.28 | 750 | 613 | 0.28 (≈ 0.585 µM) | 0.01 (≈ 0.0209 µM) | 0.76 (≈ 1.59 µM) | 0.08 (≈ 0.167 µM) | Activity [27]: Active; Activity [28]: 0.25; Ratio [18]: 2.5; Activity [29]: 0.17; IC50 [20]: 0.3 µg/mL (≈ 0.627 µM); IC50 [21]: 1 µg/mL (≈ 2.09 µM); IC50 [24]: 0.3 µg/mL (≈ 0.627 µM); IC50 [25]: 0.032 µg/mL (≈ 0.0669 µM); IC50 [26]: 0.025 µg/mL (≈ 0.0522 µM)
